A number with no mark means an inactive call.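 Rule for the calls: active = growth inhibition above 25% in both replicates, a cutoff set 3 SD above the mean; inconclusive = above 25% in only one replicate; inactive = the rest.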

21 compounds from PubChem BioAssay can be followed below.

The test in a line: S. cerevisiae growth inhibition in permissive medium (OD615), pilot counter-assay for S. cerevisiae lifespan shortening project, permissive growth control (AID 705). The following applies: OD615, 24 h, at 10 µM, active compounds read high. The essentials: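 Material: engineered DeaD yeast; compound dosing: one dose 10 µM, DMSO 0.25% final; measure: yeast growth inhibition indicated by reduced 24 h OD615; detection: OD615 turbidity read; incubation: cells pre-grown 4 h, then 24 h compound exposure, 30 °C humidified; medium: permissive synthetic complete medium with raffinose and galactose carbon sources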
Take `Cc1cccc(N2CCN(C(=O)c3cc4c(C)nc5ccccc5c4o3)CC2)c1C`: the growth inhibition was -8.18%.
For the compound `N#Cc1c(NC(=O)CCCN2C(=O)c3ccccc3C2=O)oc(-c2ccccc2)c1-c1ccccc1`, the growth inhibition is -1.81%.
Turning to `CCn1c(C(C)NC(=O)c2cccc(C)c2)nc2ccccc21` (stereo unspecified), the growth inhibition is -8.83%.
As for `COc1cc(/C=C/C2=NC(=O)C(C)(C)O2)ccc1O`, the growth inhibition was -1.35%.
On to `COc1ccc(OC)c(NC(=O)CN(c2ccc(C(C)C)cc2)S(=O)(=O)c2c(C)noc2C)c1`, for which the growth inhibition is -11.5%.
On to `O=C(Cn1cc2c(n1)CCCCC2)NCCCN1CCOCC1`, for which the growth inhibition is -9.29%.
On to `O=C(CCS(=O)(=O)c1cccc2nonc12)N1CCN(c2ccc(F)cc2)CC1`, for which the growth inhibition was -6.7%.
For `Cc1ccc(CNC(=O)CS(=O)Cc2nc(-c3ccccc3C)oc2C)cc1` (stereo unspecified), the growth inhibition was -3.71%.
Consider `CCC(C)(C(=O)NC1CCCC1)N(C(=O)CNC(C)=O)c1ccc(C)cc1` (stereo unspecified), for which the growth inhibition was -1.46%.
For the compound `COc1ccc(OC)c2c1sc(=NC(=O)c1ccco1)n2C`, the growth inhibition is -3.52%.
Consider `C=CCNc1ncnc2c1cnn2-c1ccc(Cl)cc1`, for which the growth inhibition is -2.23%.
Under `O=C(c1cnn2ccccc12)N1CCCc2ccccc21` stands -3.54%.
Under `COc1cc2c(cc1OC)C(C)N(C(=O)c1cc3ccccc3o1)CC2` (stereo unspecified) stands -11.9%.
With `CCOC(=O)C1CCCN(C(=O)CCCn2nc(C)n3c(cc4sccc43)c2=O)C1` (stereo unspecified), the growth inhibition was -4.78%.
On to `CCCc1nnc(NC(=O)c2ccncc2)s1`, for which the growth inhibition is -5.46%.
Under `Cc1ccc(-c2nc(CS(=O)CC(=O)NCc3ccc(Cl)cc3)c(C)o2)cc1` (stereo unspecified) stands 1.44%; under `COc1ccc(C)cc1NC(=O)CSc1nnc(-c2ccccn2)n1Cc1ccco1`, -2.92%; under `Cc1ccc(C)c(C(=O)Nc2c(C(N)=O)oc3ccccc23)c1`, -5.56%.
Under `CCCCSc1nc2c(c(=O)[nH]c(=O)n2C)n1CCc1ccccc1` stands -16.6%.
Under `Cn1c(=O)oc2cc(S(=O)(=O)N3CCC(C(=O)NCC4COc5ccccc5O4)CC3)ccc21` (stereo unspecified) stands -17.2%; under `COc1ccccc1-n1c(CNC(=O)c2ccccc2)nnc1SCC(=O)Nc1nnc(C)s1`, 3.6%.
